# Activity calls are given as the source filed them. The rule behind the calls is not given here.
# What was measured:
# [1] = Toxicity in lean C57BL/6J mouse assessed as change in body weight at 20 mg/kg, po measured after 6 weeks; format: organism-based; conditions: in vivo, 1008 h
# [2] = target: T1, 5-hydroxytryptamine receptor 2C (Homo sapiens) (UniProt P28335); test: Agonist activity at 5HT2CR (unknown origin) expressed in HEK293 cells harboring luc2P/NFAT-RE plasmid at 10 uM after 6 to 8 hrs by luciferase reporter gene assay; format: cell-based
# T1 sequence (whole entry): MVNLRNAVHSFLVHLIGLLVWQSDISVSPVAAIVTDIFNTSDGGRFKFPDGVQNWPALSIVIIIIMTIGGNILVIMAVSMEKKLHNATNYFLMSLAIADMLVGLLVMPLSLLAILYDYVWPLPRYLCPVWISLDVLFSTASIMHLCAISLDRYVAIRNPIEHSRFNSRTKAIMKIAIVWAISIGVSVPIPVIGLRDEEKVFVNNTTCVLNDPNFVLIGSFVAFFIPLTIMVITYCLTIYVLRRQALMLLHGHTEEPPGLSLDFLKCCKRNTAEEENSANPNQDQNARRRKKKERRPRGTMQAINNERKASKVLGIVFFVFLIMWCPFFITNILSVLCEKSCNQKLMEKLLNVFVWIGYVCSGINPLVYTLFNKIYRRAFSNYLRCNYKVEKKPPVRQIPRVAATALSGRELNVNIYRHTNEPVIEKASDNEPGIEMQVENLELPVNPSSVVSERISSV
# In short: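 NFAT-RE luciferase assay in HEK293T cells transiently co-transfected with luc2P/NFAT-RE plasmid and receptor plasmid. Cells plated in DMEM and incubated overnight at 37 °C, 5% CO₂. Compounds and reference ligands applied for 6-8 h. Luciferase read after adding Bright-Glo substrate (1 mg/ml final).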
# [3] = Drug level in C57BL/6J mouse brain at 4 hrs post-dose by equilibrium dialysis method; format: ADME, tissue-based; conditions: in vivo
# In short: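 Unbound brain level derived from brain concentration after 20 mg/kg oral dose, multiplied by unbound fraction from brain-homogenate equilibrium dialysis; given at Cmax and at 4 h.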
# [4] = Apparent volume of distribution in C57BL/6J mouse brain at 20 mg/kg, po by LC-MS/MS analysis; format: ADME, organism-based
# In short: (§1)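 Male C57BL/6J mice (6-8 weeks, 20 ± 5 g) fasted overnight (12-16 h) got a single 20 mg/kg oral dose as 2.5 mg/mL suspension in 1% w/v gum acacia; n=5 per time point. Serum and brain (PBS homogenate 1:6 w/v) sampled up to 24 h. Parent and demethylated metabolite quantified by LC-MS/MS after liquid-liquid extraction (C18, MRM, phenacetin internal standard; linear 0.25-200 ng/mL). Two-compartment open model fit.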
# [5] = test system: Mus musculus; test: Anorexic effect in 12 hrs fasted db/db-induced obese C57BL/6J mouse model assessed as reduction in cumulative food intake at 20 mg/kg, po pretreated for 30 mins followed by food addition measured after 4 hrs relative to control; format: functional; set-up: scale not given: the % may be the effect or the level left
# In short: (§2)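 Mice starved 12 h (8:00 am to 8:00 pm) with water available, then housed singly. Compound given orally in 5% gum acacia in normal saline; vehicle group received the same. Cumulative food intake measured over 4 h of the night phase (9:00 pm to 1:00 am), starting 30 min after dosing. Antagonism arms: imitet 5 mg/kg i.p. 30 min before compound, or α-methyl-DL-histidine 20 mg/kg i.p. 2 h before.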
# [6] = Half life in C57BL/6J mouse brain assessed as 4-(2-Amino-8-methyl-5,6,7,8-tetrahydroquinazolin-4-yl)phenol level at 20 mg/kg, po by LC-MS/MS analysis; format: ADME, organism-based; conditions: in vivo; in short: as §1
# [7] = test system: Mus musculus; test: Anorexic effect in 12 hrs fasted db/db-induced obese C57BL/6J mouse model assessed as reduction in cumulative food intake at 20 mg/kg, po pretreated for 30 mins followed by food addition measured after 4 hrs in presence of H3R agonist-imitet; format: functional, organism-based; in short: as §2
compound,measurement,setting,value
COc1ccc(-c2nc(N)nc3c2CCCC3C)cc1 (racemic),Activity,[1],Non-Toxic
same,inhibition,[2],inactive
same,Drug uptake,[3],20.8 nM
same,Vd/F,[4],28.3 L/kg
same,Activity,[5],33%
same,t1/2,[6],1.2 h
same,Activity,[7],inactive

# Reference: ChEMBL document CHEMBL4393678, “Novel Tetrahydroquinazolinamines as Selective Histamine 3 Receptor Antagonists for the Treatment of Obesity” (J Med Chem, 2019)
